Laboratory results reported in PMC3607822 (The Journal of General Physiology, 2013).
Numbering of substitutions follows the chain as printed.

Legend:
[1] = target: T1, human CNGA3 wild-type homomeric channels (Homo sapiens, UniProt Q16281); experiment: Inside-out patch clamp, homomeric CNGA3 wild type expressed in X. laevis oocytes; format: biochemical
T1 sequence (Q16281 1-694): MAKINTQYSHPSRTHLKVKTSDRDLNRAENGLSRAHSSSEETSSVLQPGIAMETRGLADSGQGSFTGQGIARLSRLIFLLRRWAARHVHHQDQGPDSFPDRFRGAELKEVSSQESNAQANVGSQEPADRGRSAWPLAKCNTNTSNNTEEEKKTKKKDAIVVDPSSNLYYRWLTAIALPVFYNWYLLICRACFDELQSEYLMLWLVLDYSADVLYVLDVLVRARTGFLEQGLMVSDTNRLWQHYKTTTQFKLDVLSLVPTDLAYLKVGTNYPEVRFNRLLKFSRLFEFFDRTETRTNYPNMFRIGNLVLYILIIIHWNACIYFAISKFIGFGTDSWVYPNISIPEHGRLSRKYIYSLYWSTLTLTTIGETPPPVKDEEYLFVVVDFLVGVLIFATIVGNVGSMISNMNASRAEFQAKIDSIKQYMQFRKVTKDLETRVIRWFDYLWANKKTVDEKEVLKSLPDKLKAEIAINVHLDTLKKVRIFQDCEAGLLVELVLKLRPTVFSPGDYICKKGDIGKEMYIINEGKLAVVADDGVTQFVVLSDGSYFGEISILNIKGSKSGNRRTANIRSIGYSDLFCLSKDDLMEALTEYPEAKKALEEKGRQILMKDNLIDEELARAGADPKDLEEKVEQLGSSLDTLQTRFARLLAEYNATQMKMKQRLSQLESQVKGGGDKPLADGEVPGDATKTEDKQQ

[2] = tested on: CNG channels; settings: ref Fodor et al., 1997; cited from earlier work
[3] = target: T2, CNGA3 P99L, A105P (PA-LP) channels (Homo sapiens, UniProt Q16281, A105P/P99L); experiment: Inside-out patch clamp, CNGA3 P99L, A105P; format: biochemical; settings: after PIP3 or PIP2 application
T2 sequence (Q16281 1-694 P99L/A105P): T1 sequence (Q16281 1-694) with P99L, A105P

[4] = target: T3, heteromeric CNGA3+CNGB3 channels (Homo sapiens, UniProt Q16281+Q9NQW8); experiment: Inside-out patch clamp, heteromeric CNGA3+CNGB3; format: biochemical
T3 sequence (Q16281 1-694): T1 sequence (Q16281 1-694)
T3 sequence (Q9NQW8 1-809): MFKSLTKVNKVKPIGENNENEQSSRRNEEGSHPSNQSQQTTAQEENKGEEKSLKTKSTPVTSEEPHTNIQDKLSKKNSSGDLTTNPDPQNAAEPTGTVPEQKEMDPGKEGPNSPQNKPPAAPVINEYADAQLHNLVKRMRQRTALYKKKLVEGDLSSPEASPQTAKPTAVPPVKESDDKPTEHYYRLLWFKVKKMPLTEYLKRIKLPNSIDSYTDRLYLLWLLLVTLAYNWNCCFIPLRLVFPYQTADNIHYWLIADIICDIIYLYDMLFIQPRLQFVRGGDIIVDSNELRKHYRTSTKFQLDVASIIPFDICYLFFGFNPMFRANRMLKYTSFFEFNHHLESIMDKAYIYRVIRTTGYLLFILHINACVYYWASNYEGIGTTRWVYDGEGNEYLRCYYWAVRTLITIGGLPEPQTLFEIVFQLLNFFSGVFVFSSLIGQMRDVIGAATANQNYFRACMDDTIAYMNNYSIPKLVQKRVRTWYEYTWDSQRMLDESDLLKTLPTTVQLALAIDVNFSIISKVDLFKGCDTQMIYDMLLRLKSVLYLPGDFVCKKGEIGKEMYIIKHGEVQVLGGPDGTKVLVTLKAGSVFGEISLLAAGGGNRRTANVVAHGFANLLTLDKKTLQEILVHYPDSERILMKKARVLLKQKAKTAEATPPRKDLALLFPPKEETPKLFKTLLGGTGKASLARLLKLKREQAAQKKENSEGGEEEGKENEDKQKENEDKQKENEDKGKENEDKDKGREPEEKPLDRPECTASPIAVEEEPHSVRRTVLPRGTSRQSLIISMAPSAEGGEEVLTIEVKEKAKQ

[5] = target: CNGA1 homomeric channels (Bos taurus, UniProt Q00194); experiment: Inside-out patch clamp, homomeric CNGA1; format: biochemical, bovine; settings: PIP3 or PIP2 application
CNGA1 homomeric channels, sequence (Q00194 whole entry): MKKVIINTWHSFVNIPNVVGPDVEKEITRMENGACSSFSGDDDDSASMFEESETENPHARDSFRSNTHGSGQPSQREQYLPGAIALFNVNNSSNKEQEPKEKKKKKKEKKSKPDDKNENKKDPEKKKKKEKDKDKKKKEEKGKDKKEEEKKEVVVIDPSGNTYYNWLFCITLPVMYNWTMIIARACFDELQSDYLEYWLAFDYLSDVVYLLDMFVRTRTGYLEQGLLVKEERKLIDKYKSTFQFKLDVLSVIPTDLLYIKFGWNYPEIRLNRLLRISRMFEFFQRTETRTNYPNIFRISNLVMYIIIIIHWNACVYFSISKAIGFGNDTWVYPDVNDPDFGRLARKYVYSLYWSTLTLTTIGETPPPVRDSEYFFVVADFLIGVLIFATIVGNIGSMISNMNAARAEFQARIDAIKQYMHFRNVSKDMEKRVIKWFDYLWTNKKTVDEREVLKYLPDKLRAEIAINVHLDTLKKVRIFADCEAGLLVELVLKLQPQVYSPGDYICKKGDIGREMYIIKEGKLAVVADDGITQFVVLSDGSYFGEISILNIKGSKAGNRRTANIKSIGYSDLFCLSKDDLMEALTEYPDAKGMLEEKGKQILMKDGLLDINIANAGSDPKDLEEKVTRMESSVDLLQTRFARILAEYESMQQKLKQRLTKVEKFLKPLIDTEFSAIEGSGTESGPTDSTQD

[6] = target: T4, A3-N7R-A,RR-QQ+B3 channels (Homo sapiens, UniProt Q16281+Q9NQW8, R101A/R103A/R643Q/R646Q/R72A/R75A/R81A/R82A/R86A); experiment: Inside-out patch clamp, A3-N7R-A,RR-QQ+B3; format: biochemical; settings: 10 µM PIP2 or 1 µM PIP3
T4 sequence (Q16281 1-694 R72A/R75A/R81A/R82A/R86A/R101A/R103A/R643Q/R646Q): T1 sequence (Q16281 1-694) with R72A, R75A, R81A, R82A, R86A, R101A, R103A, R643Q, R646Q
T4 sequence (Q9NQW8 1-809): T3 sequence (Q9NQW8 1-809)
In short: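 Subunit cRNAs (~20 ng, B in excess over A) injected into stage IV Xenopus oocytes; inside-out patches 2–7 d later, 20–22°C, symmetric 130 mM NaCl, 0.2 mM EDTA, 3 mM Hepes pH 7.2. Heteromer formation checked by 25 µM l-cis-diltiazem with 1 mM cGMP. diC8 phosphoinositides applied intracellularly in phosphatase-inhibitor cocktail. cGMP dose–response at +80 mV, leak-subtracted, Hill fit before/after for K1/2; mean ± SEM.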

[7] = mean, after 1 µM PIP3 or 10 µM PIP2
[8] = representative patch, after PIP3 or PIP2

For `C=C1[C@@H](C)[C@H]2[C@H](Cc3ccccc3)NC(=O)[C@]23[C@H](OC(C)=O)/C=C/[C@@](C)(O)C(=O)[C@@H](C)C/C=C/[C@H]3[C@@H]1O` [cyto D, cytochalasin D], the “effect on cAMP efficacy” value ([1]; 10 µM cyto D applied to inside-out patches) was “decrease in cAMP efficacy”.

In the case of `CCCCNc1ccc(C(=O)OCCN(C)C)cc1` [tetracaine], the “greater affinity for closed compared with open channels” value [2] is given as ~1,000 fold.

With “phosphatidylinositol (4,5)-biphosphate [PIP2]” the “effect on maximal cGMP current” value ([1]; 1 mM cGMP) was “not significantly altered”, the “K1/2 cAMP after phosphoinositide” value ([1]; apparent cAMP affinity after PIP3 or PIP2 application) was 1.13 ± 0.04 mM and the “Hill coefficient h after phosphoinositide” value (“Hill coefficient h” below) [3] was 1.7. For the same compound, the “K1/2 cGMP after phosphoinositide” value [3] was 8.7 ± 0.4 µM, the “effect on currents elicited by 5 µM cGMP” value ([4]; 1 µM PIP3 or 10 µM PIP2) was “attenuated the currents” and the “Imax cAMP/cGMP after phosphoinositide” value ([4]; after PIP2 or PIP3 application) was 0.27 ± 0.02. The “Hill coefficient h” value [4, 7] was 1.6, the “K1/2 cGMP after phosphoinositide” value [4, 7] was 23.4 ± 1.8 µM and the “Hill coefficient h” value [4, 8] was 1.6. The “K1/2 cGMP after phosphoinositide” value [4, 8] was 24.5 µM, the “Imax cGMP compared with initial values” ([4]; saturating cGMP, after 1 µM PIP3 or 10 µM PIP2) was 85.3 ± 3.7% and the “effect on relative cAMP efficacy” value [5] was “decreased relative cAMP efficacy”. The “regulation of apparent cGMP affinity” value [6] was “insensitive to regulation”.

For poly-lysine, the “Imax cAMP/cGMP after poly-lysine” value ([1]; poly-lysine applied to control patches (no exogenous PIPn)) was 0.10 ± 0.01.
